Results published in ChEMBL document CHEMBL1155674, “New isomalabaricane triterpenes from the marine sponge Stelletta globostellata that induce morphological changes in rat fibroblasts” (J Nat Prod, 2000).
Activity calls are given as the source filed them. The rule behind the calls is not given here.

How the values were obtained:
[1] = system: 3Y1 cell line; test: Induction of morphological changes in rat 3Y1 cells assessed as lost pseudopodia at 0.2 uM before washing; type: functional, cell-based
In short: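 3Y1 B clone 1-6 fibroblasts, kept subconfluent in DMEM/10% fetal calf serum at 37 °C under 5% CO2, were seeded at 2 × 10⁴ cells/mL and incubated 24 h. Samples in MeOH were added. Morphology was checked by phase-contrast microscopy at 1, 5 and 24 h and on day 5. Some cultures were washed with fresh medium to test reversibility.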

[2] = Cytotoxicity against rat 3Y1 cells after 72 hrs by MTT assay; type: cell-based
In short: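 3Y1 rat embryonic fibroblasts (B clone 1-6) in DMEM with 10% fetal calf serum were seeded at 300 cells/well and incubated 24 h. Samples were added, then plates were held 72 h at 37 °C. MTT (5 mg/mL in Ca/Mg-free PBS) was added for 4 h, formazan was dissolved in DMSO, and absorbance was read at 540 nm to give GI50.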

[3] = system: P388; test: Cytotoxicity against mouse P388 cells by MTT assay; type: functional
[4] = system: Candida albicans; test: Antimicrobial activity against Candida albicans at 100 ug/disk; type: functional, organism-based
[5] = system: Umbelopsis ramanniana; test: Antimicrobial activity against Mortierella ramanniana at 100 ug/disk; type: functional, organism-based
[6] = system: Penicillium chrysogenum; test: Antimicrobial activity against Penicillium chrysogenum at 100 ug/disk; type: functional, organism-based
[7] = system: Bacillus subtilis; test: Antimicrobial activity against Bacillus subtilis at 100 ug/disk; type: functional, organism-based
[8] = system: Escherichia coli; test: Antimicrobial activity against Escherichia coli at 100 ug/disk; type: functional, organism-based
[9] = system: Pseudomonas aeruginosa; test: Antimicrobial activity against Pseudomonas aeruginosa at 100 ug/disk; type: functional, organism-based
[10] = system: Staphylococcus aureus; test: Antimicrobial activity against Staphylococcus aureus at 100 ug/disk; type: functional, organism-based
[11] = Induction of cell death in rat 3Y1 cells at 0.2 uM after 5 days without washing; conditions: 3y1, 120 h
[12] = Cytotoxicity against rat 3Y1 cells at 18 uM after 72 hrs by MTT assay; type: cell-based; conditions: 3y1, 72 h
[13] = system: P388; test: Cytotoxicity against mouse P388 cells at 18 uM by MTT assay; type: functional, cell-based
[14] = Induction of cell death in rat 3Y1 cells at 0.2 uM after 5 days after washing; type: cell-based; conditions: 3y1, 120 h

Compound	Activity [1]	GI50 at 72 h [2] [nM]	GI50 [3] [nM]	Activity [4]	Activity [5]	Activity [6]	Activity [7]	Activity [8]	Activity [9]	Activity [10]	Activity [11]	Activity [12]	Activity [13]	Activity [14]
CC(C)=CCC/C(C)=C/C=C/C(C)=C1\C(=O)C[C@H]2[C@@]3(C)CC[C@H](O)C(C)(C)[C@@H]3CC[C@]12C [STELLIFERIN D]	Active	18	24	inactive	inactive	inactive	inactive	inactive	inactive	inactive	Active	–	–	–
CC(=O)O[C@H]1CC[C@@]2(C)[C@@H](CC[C@]3(C)/C(=C(C)/C=C/C=C(\C)[C@@H](O)CC=C(C)C)C(=O)C[C@@H]23)C1(C)C [STELLIFERIN A]	Active	34	21	inactive	inactive	inactive	inactive	inactive	inactive	inactive	Active	–	–	–
CC(=O)O[C@@H]1CC[C@@]2(C)[C@@H](CC[C@]3(C)/C(=C(\C)C(=O)/C=C/C(C)=C/C=C/C(C)(C)O)C(=O)C[C@@H]23)[C@@]1(C)C(=O)[O-].[Na+] [GLOBOSTELLATIC ACID A]	–	–	–	–	–	–	–	–	–	–	–	Non-toxic	Not toxic	–
CC(C)=CCC/C(C)=C/C=C/C(C)=C1\C(=O)C[C@H]2[C@@]3(C)CC[C@H](O)[C@](C)(CO)[C@@H]3CC[C@]12C	Active	60	190	inactive	inactive	inactive	inactive	inactive	inactive	inactive	Active	–	–	–
CC(=O)O[C@@H](CC=C(C)C)/C(C)=C/C=C/C(C)=C1\C(=O)C[C@H]2[C@@]3(C)CC[C@@H](OC(C)=O)[C@](C)(CO)[C@@H]3CC[C@]12C	Active	52	160	inactive	inactive	inactive	inactive	inactive	inactive	inactive	–	–	–	Active
CC(=O)O[C@H]1C[C@H]2[C@@]3(C)CC[C@H](OC(C)=O)C(C)(C)[C@@H]3CC[C@]2(C)/C1=C(C)/C=C/C=C(\C)[C@H](CC=C(C)C)OC(C)=O	–	1300	1600	–	–	–	–	–	–	–	–	–	–	–
COc1cccc2c1C(=O)c1c(O)c3c(c(O)c1C2=O)C[C@@](O)(C(=O)CO)C[C@@H]3O[C@H]1C[C@H](N)[C@H](O)[C@H](C)O1 [DOXORUBICIN]	–	3.8	12	–	–	–	–	–	–	–	–	–	–	–
CC(=O)O[C@@H]1CC[C@@]2(C)[C@@H](CC[C@]3(C)/C(=C(C)/C=C/C=C(\C)[C@@H](O)CC=C(C)C)C(=O)C[C@@H]23)[C@@]1(C)CO	Active	46	180	inactive	inactive	inactive	inactive	inactive	inactive	inactive	–	–	–	Active
